From ChEMBL document CHEMBL1139738, “Pyridine-3-propanoic acids: Discovery of dual PPARalpha/gamma agonists as antidiabetic agents” (Bioorg Med Chem Lett, 2006)

Experiments:
[1] = biological target: T1, Peroxisome proliferator-activated receptor alpha (Homo sapiens, UniProt Q07869); assay: Agonist activity at human PPAR alpha in a HepG2 cells by PPAR-GAL4 transactivation assay; type: functional, cell-based
T1 sequence (Q07869 whole entry): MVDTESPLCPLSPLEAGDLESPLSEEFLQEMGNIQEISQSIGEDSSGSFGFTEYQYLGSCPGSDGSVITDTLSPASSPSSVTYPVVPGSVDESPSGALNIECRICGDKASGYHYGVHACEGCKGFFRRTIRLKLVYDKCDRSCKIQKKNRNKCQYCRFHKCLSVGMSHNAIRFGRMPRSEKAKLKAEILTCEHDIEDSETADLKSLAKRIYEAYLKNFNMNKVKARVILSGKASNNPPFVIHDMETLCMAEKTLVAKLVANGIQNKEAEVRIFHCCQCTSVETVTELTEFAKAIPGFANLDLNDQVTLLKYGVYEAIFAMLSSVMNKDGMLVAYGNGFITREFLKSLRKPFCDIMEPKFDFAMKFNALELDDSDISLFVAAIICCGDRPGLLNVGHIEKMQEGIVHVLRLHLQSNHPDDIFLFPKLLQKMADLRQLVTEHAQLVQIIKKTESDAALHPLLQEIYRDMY

[2] = biological target: T2, Peroxisome proliferator-activated receptor alpha (Homo sapiens) (UniProt Q07869); assay: Agonist activity at human PPAR alpha in a HepG2 cells by PPAR-GAL4 transactivation assay relative to GW-2331; type: functional, cell-based
T2 sequence (whole entry): T1 sequence (Q07869 whole entry)

[3] = biological target: T1, Peroxisome proliferator-activated receptor alpha; assay: Displacement of radiolabeled GW-2331 from human PPAR alpha by SPA binding assay
[4] = biological target: T2, Peroxisome proliferator-activated receptor alpha (Homo sapiens); assay: Displacement of radiolabeled GW-2331 from human PPAR alpha by SPA assay at 100 uM
In short: (§1)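 Scintillation proximity assay on human PPARα using radiolabelled GW2331 as the displaced ligand, following published procedures. Single-concentration lines report percent displacement at the stated test concentration; Ki was determined for compounds with a full curve.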

[5] = biological target: T3, Peroxisome proliferator-activated receptor gamma (Homo sapiens) (UniProt P37231); assay: Displacement of radiolabeled darglitazone from human PPAR gamma at 100 uM by SPA assay
T3 sequence (whole entry): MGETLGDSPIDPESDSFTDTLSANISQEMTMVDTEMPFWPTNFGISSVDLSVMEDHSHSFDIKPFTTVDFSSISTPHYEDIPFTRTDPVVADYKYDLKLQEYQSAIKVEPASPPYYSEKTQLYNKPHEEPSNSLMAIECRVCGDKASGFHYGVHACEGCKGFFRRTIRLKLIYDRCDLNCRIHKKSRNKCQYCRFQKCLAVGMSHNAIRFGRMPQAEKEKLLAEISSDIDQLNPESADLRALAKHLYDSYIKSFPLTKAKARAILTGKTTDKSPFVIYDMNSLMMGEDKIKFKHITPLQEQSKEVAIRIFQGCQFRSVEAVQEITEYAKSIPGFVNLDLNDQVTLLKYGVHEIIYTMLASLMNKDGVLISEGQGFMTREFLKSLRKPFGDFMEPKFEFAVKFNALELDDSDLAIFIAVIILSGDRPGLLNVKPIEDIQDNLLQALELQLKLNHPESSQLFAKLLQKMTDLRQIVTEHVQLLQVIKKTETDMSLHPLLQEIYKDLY
In short: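 Scintillation proximity assay on human PPARγ using radiolabelled darglitazone as the displaced ligand, following published procedures. Single-concentration lines report percent displacement at the stated test concentration; Ki was determined for compounds with a full curve.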

[6] = biological target: T2, Peroxisome proliferator-activated receptor alpha (Homo sapiens); assay: Displacement of radiolabeled GW-2331 from human PPAR alpha by SPA assay at 11 uM; in short: as §1
[7] = biological target: T4, Peroxisome proliferator-activated receptor gamma (Homo sapiens, UniProt P37231); assay: Agonist activity at human PPAR gamma in a HepG2 cells by PPAR-GAL4 transactivation assay; type: functional, cell-based
T4 sequence (P37231 whole entry): T3 sequence (whole entry)

[8] = biological target: T4, Peroxisome proliferator-activated receptor gamma; assay: Displacement of radiolabeled darglitazone from human PPAR gamma by SPA binding assay
[9] = tested on: Mus musculus; assay: Increase in body weight in orally dosed db/db mouse at 1 mg/kg after 8 days relative to control; type: functional; details: route oral
In short: (§2)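 Male db/db mice, 7 weeks old, with lean controls, given vehicle or compound by oral gavage once daily for 8 days. Plasma glucose, triglycerides, hematocrit and body weight measured before dosing on day −1 and 2 h post-dose on day 8. Percent change is expressed versus vehicle control, with significance at p < 0.05.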

[10] = Clearance in iv dosed Sprague-Dawley rat; type: ADME, organism-based; details: in vivo
In short: (§3)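 Pharmacokinetics in male Sprague–Dawley rats given iv and oral doses. Outputs are iv clearance (mL/min/kg), oral half-life, dose-normalized oral AUC (h μg/mL) and oral bioavailability (%).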

[11] = tested on: Mus musculus; assay: Reduction of plasma triglycerides in orally dosed db/db mouse at 1 mg/kg after 8 days relative to control; type: functional; parameters: scale not given: the % may be the effect or the level left; details: route oral; in short: as §2
[12] = tested on: Mus musculus; assay: Increase in body weight in orally dosed db/db mouse at 10 mg/kg in a 8 day study; type: functional; details: route oral; in short: as §2
[13] = tested on: Mus musculus; assay: Reduction of plasma glucose in orally dosed db/db mouse at 1 mg/kg after 8 days relative to control; type: functional; parameters: scale not given: the % may be the effect or the level left; details: route oral; in short: as §2
[14] = tested on: Mus musculus; assay: Reduction of plasma glucose in orally dosed db/db mouse at 10 mg/kg after 8 days relative to control; type: functional; parameters: scale not given: the % may be the effect or the level left; details: route oral; in short: as §2
[15] = tested on: Mus musculus; assay: Reduction of hematocrit in orally dosed db/db mouse at 10 mg/kg after 8 days relative to control; type: functional; parameters: scale not given: the % may be the effect or the level left; details: route oral; in short: as §2
[16] = Half life in orally dosed Sprague-Dawley rat; type: ADME, organism-based; details: in vivo, po; in short: as §3
[17] = tested on: Mus musculus; assay: Reduction of plasma triglycerides in orally dosed db/db mouse at 10 mg/kg after 8 days relative to control; type: functional; parameters: scale not given: the % may be the effect or the level left; details: route oral; in short: as §2
[18] = Oral bioavailability in Sprague-Dawley rat; type: ADME, organism-based; details: in vivo; in short: as §3
[19] = tested on: Mus musculus; assay: Reduction of hematocrit in orally dosed db/db mouse at 1 mg/kg after 8 days relative to control; type: functional; parameters: scale not given: the % may be the effect or the level left; details: route oral; in short: as §2
[20] = tested on: Mus musculus; assay: Reduction of plasma glucose in orally dosed db/db mouse at 0.03 mg/kg after 8 days relative to control; type: functional; parameters: scale not given: the % may be the effect or the level left; details: route oral; in short: as §2
[21] = tested on: Mus musculus; assay: Reduction of hematocrit in orally dosed db/db mouse at 0.03 mg/kg after 8 days relative to control; type: functional; parameters: scale not given: the % may be the effect or the level left; details: route oral; in short: as §2
[22] = tested on: Mus musculus; assay: Increase in body weight in orally dosed db/db mouse at 0.03 mg/kg after 8 days relative to control; type: functional; details: route oral; in short: as §2
[23] = tested on: Mus musculus; assay: Reduction of plasma triglycerides in orally dosed db/db mouse at 0.03 mg/kg after 8 days relative to control; type: functional; parameters: scale not given: the % may be the effect or the level left; details: route oral; in short: as §2

EC50 [1] | %max [2] | Ki [3] | SMILES | further results
486 nM | 96% | 65 nM | COc1ccc(-c2nc(CCOc3ccc(CC4(C(=O)O)CCCO4)cn3)c(C)o2)cc1 (stereo not given) | 
46 nM | 117% | 99 nM | Cc1oc(-c2cccc(Cl)c2)nc1CCOc1ccc(CC2(C(=O)O)CCCO2)cn1 (stereo not given) | 
134 nM | 86% | 277 nM | Cc1cccc(-c2nc(CCOc3ccc(CC4(C(=O)O)CCCO4)cn3)c(C)o2)c1 (stereo not given) | 
8 nM | 81% | 100 nM | Cc1oc(-c2cccc(C(F)(F)F)c2)nc1CCOc1ccc(CC2(C(=O)O)CCCO2)cn1 (stereo not given) | 
23 nM | 84% | 31 nM | Cc1ccc(-c2nc(CCOc3ccc(CC4(C(=O)O)CCCO4)cn3)c(C)o2)cc1 (stereo not given) | 
90 nM | 104% | 215 nM | COc1cccc(-c2nc(CCOc3ccc(CC4(C(=O)O)CCCO4)cn3)c(C)o2)c1 (stereo not given) | 
48 nM | 106% | 78 nM | Cc1oc(-c2ccccc2)nc1CCOc1ccc(CC2(C(=O)O)CCCO2)cn1 (stereo not given) | 
165 nM | 89% | 32 nM | Cc1oc(-c2ccccc2)nc1CCOc1ccc(C[C@]2(C(=O)O)CCCO2)cn1 | Activity [9]: 15.7%; clearance [10]: 2.5 mL/min/kg; Activity [11]: 147%; Activity [20]: 37%; Activity [13]: 99%; Activity [21]: 7.2%; Activity [22]: 11.7%; half-life [16]: 4.7 h; Activity [23]: 67%; bioavailability [18]: 59%; Activity [19]: 8.7%
228 nM | 96% | 78 nM | Cc1oc(-c2ccccc2)nc1CCOc1ccc(CC2(C(=O)O)CCCCO2)cn1 (stereo not given) | 
10 nM | 87% | 14 nM | Cc1oc(-c2ccc(Cl)cc2)nc1CCOc1ccc(CC2(C(=O)O)CCCO2)cn1 (stereo not given) | 
11 nM | 143% | 21 nM | Cc1oc(-c2ccc(C(F)(F)F)cc2)nc1CCOc1ccc(CC2(C(=O)O)CCCO2)cn1 (stereo not given) | 
31 nM | 167% | 314 nM | Cc1oc(-c2ccc(C#N)cc2)nc1CCOc1ccc(CC2(C(=O)O)CCCO2)cn1 (stereo not given) | EC50 [7]: 28 nM; Ki [8]: 334 nM

Further lines, the compound ahead of its results:

SMILES | EC50 [1] | %max [2] | Ki [3] | further results
Cc1oc(-c2ccccc2)nc1CCOc1ccc(CC2(C(=O)O)CC2)cn1 | 6150 nM | 39% |  | inhibition [4]: 44%
Cc1oc(-c2ccccc2)nc1CCOc1ccc(CC2(C(=O)O)CCOCC2)cn1 |  |  |  | Activity [5]: 32%; inhibition [6]: 2%
Cc1oc(-c2ccccc2)nc1CCOc1ccc(CC(CC(C)C)C(=O)O)cn1 (stereo not given) | 1720 nM | 98% | 430 nM | EC50 [7]: 1650 nM; Ki [8]: 360 nM
COC(C)(Cc1ccc(OCCc2nc(-c3ccccc3)oc2C)nc1)C(=O)O (stereo not given) | 144 nM | 106% | 330 nM | 
Cc1oc(-c2ccccc2)nc1CCOc1ccc(CC2(C(=O)O)CCOC2)cn1 (stereo not given) |  |  |  | Ki [8]: 17000 nM; inhibition [4]: 33%
CCCC(Cc1ccc(OCCc2nc(-c3ccccc3)oc2C)nc1)C(=O)O (stereo not given) | 770 nM | 92% | 880 nM | 
Cc1oc(-c2ccccc2)nc1CCOc1ccc(CC(C)(C)C(=O)O)cn1 | 534 nM | 112% | 6800 nM | 
COC(Cc1ccc(OCCc2ccc(Oc3cccc(Cl)c3)cc2C)nc1)C(=O)O (stereo not given) | 133 nM | 100% | 13 nM | EC50 [7]: 50 nM; Ki [8]: 15 nM
Cc1oc(-c2ccccc2)nc1CCCOc1ccc(CC2(C(=O)O)CCCO2)cn1 (stereo not given) |  |  | 1840 nM | Ki [8]: 810 nM
Cc1oc(-c2ccccc2)nc1CCOc1ccc(CC(C(=O)O)C(C)(C)C)cn1 (stereo not given) |  |  | 9400 nM | Ki [8]: 12000 nM
Cc1oc(-c2ccccc2)nc1CCOc1ccc(CC2(C(=O)O)CCC2)cn1 | 238 nM | 94% | 633 nM | EC50 [7]: 125 nM; Ki [8]: 394 nM
CCOC(Cc1ccc(OCCc2nc(-c3ccccc3)oc2C)nc1)C(=O)O (stereo not given) | 33 nM | 96% | 43 nM | 
CO[C@@](C)(Cc1ccc(OCCc2nc(-c3ccccc3)oc2C)nc1)C(=O)O | 111 nM | 99% | 570 nM | Activity [9]: 13.2%; clearance [10]: 2.2 mL/min/kg; Activity [11]: 177%; Activity [12]: 16.8%; Activity [13]: 88%; Activity [14]: 106%; Activity [15]: 7.2%; half-life [16]: 9.7 h; Activity [17]: 205%; bioavailability [18]: 87%; Activity [19]: 3.8%
Cc1oc(-c2ccccc2)nc1CCOc1ccc(CC(C(=O)O)C(C)C)cn1 (stereo not given) | 426 nM | 93% | 4100 nM | 
CCC(Cc1ccc(OCCc2nc(-c3ccccc3)oc2C)nc1)C(=O)O (stereo not given) | 150 nM | 106% | 1300 nM | 
Cc1oc(-c2ccccc2)nc1CCOc1ccc(CC2(C(=O)O)CCCCC2)cn1 |  |  | 8300 nM | 
COC(Cc1ccc(OCCc2nc(-c3ccccc3)oc2C)nc1)C(=O)O (stereo not given) | 83 nM | 95% | 180 nM | 
CN(CCOc1ccc(CC2SC(=O)NC2=O)cc1)c1ccccn1 (stereo not given) |  | 6% |  | 
Cc1oc(-c2ccccc2)nc1CCOc1ccc(CC(C)C(=O)O)cn1 (stereo not given) | 287 nM | 93% | 3000 nM | 
CCOC(CC)(Cc1ccc(OCCc2nc(-c3ccccc3)oc2C)nc1)C(=O)O (stereo not given) | 4670 nM | 64% | 15100 nM | EC50 [7]: 2810 nM; Ki [8]: 14400 nM
